Reference: ChEMBL document CHEMBL4808192, “Synthesis and biological evaluation of novel imidazo[1,2-a]pyridine-oxadiazole hybrids as anti-proliferative agents: Study of microtubule polymerization inhibition and DNA binding” (Bioorg Med Chem, 2021)
pIC50: −log10 of the molar value.

What was measured:
Assay type in all cases: functional, cell-based
DU-145 = assay: Antiproliferative activity against human DU-145 cells assessed as reduction in cell viability incubated for 48 hrs by MTT assay; details: DU-145, 48 h
Outline: (§1)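 Cells grown in medium with 10% FBS and 1% antibiotic-antimycotic at 37 °C, passaged at 80–90% confluence with 0.25% trypsin/1 mM EDTA. Seeded at 1000–4000 cells/well and grown overnight. Medium was then replaced and compounds added at various concentrations for 48 h. MTT (0.5 mg/mL) was added for 4 h at 37 °C, formazan dissolved in DMSO and absorbance read at 570 nm. IC50 is the 50% inhibitory concentration.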

PC-3 = assay: Antiproliferative activity against human PC-3 cells assessed as reduction in cell viability incubated for 48 hrs by MTT assay; details: PC-3, 48 h; outline: as §1
A549 = assay: Antiproliferative activity against human A549 cells assessed as reduction in cell viability incubated for 48 hrs by MTT assay; details: A549, 48 h; outline: as §1

## Cc1cccn2cc(-c3nnc(-c4ccc(Br)cc4)o3)nc12
DU-145
  pIC50: 4.41
PC-3
  pIC50: 4.42
A549
  pIC50: 4.46

## Cc1cc(Br)c2nc(-c3nnc(-c4ccccc4)o3)cn2c1
DU-145
  pIC50: 4.72
PC-3
  pIC50: 4.75
A549
  pIC50: 4.84

## Cc1cccn2cc(-c3nnc(-c4ccc(N(C)C)cc4)o3)nc12
DU-145
  pIC50: 4.97
PC-3
  pIC50: 4.94
A549
  pIC50: 4.91

## Cc1cccn2cc(-c3nnc(-c4ccccc4)o3)nc12
DU-145
  pIC50: 4.66
PC-3
  pIC50: 4.64
A549
  pIC50: 4.63

## Cc1cc(Br)c2nc(-c3nnc(-c4ccc(N(C)C)cc4)o3)cn2c1
DU-145
  pIC50: 4.89
PC-3
  pIC50: 4.95
A549
  pIC50: 4.97

## Cc1cccn2cc(-c3nnc(-c4ccccc4I)o3)nc12
DU-145
  pIC50: 4.50
PC-3
  pIC50: 4.47
A549
  pIC50: 4.48

## COc1cc(-c2nnc(-c3cn4cccc(C)c4n3)o2)cc(OC)c1OC
DU-145
  pIC50: 4.95
PC-3
  pIC50: 4.96
A549
  pIC50: 5.00

## Cc1cc(Br)c2nc(-c3nnc(-c4ccc(Cl)cc4)o3)cn2c1
DU-145
  pIC50: 4.34
PC-3
  pIC50: 4.38
A549
  pIC50: 4.36

## Brc1ccc(-c2nnc(-c3cn4ccccc4n3)o2)cc1
DU-145
  pIC50: < 4.30
PC-3
  pIC50: < 4.30
A549
  pIC50: < 4.30
